# Published values gathered from unrelated publications.
# Compare with care: the assays were run in different laboratories.
# Target: Serine/threonine-protein kinase MARK1 (MARK1, Homo sapiens, UniProt Q9P0L2)
Compound,assay,conditions,endpoint,value
Cn1cncc1[C@@](O)(COc1ccc(C#N)cc1-c1ccc(OC(F)(F)F)cc1)c1ccc(C#N)cc1,"cell-free assay, competition with immobilised ligand",1 µM,remaining binding,100%
Cn1cc(-c2cccc(N3CCc4c(sc5c4CC(C)(C)C5)C3=O)c2CO)cc(Nc2ccncn2)c1=O,"enzyme activity, inhibitor",1 µM,inhibition,1%
O=c1[nH]c2ccccc2n1C1CCN(Cc2ccc(-c3[nH]c4cc5ncnc5cc4nc3-c3ccccc3)cc2)CC1,cell-free assay,0.5 µM,remaining signal,104%
Cn1cc(-c2cc(F)cc(N3CCn4c(cc5c4CCCC5)C3=O)c2CO)cc(Nc2ccc(N3CCN(C4COC4)CC3)cn2)c1=O,"enzyme activity, inhibitor",0.1 µM,inhibition,10%
CC(C)(C)c1cc(C=C(C#N)C#N)cc(Br)c1O,"enzyme activity, inhibitor",0.5 µM,remaining activity,98.8%
C#Cc1n[nH]c2c(-c3cn([C@@H](C)c4ccccc4)c(=O)[nH]c3=O)cc(F)cc12,"enzyme activity, inhibitor",0.1 µM,inhibition,4.1%
N#CC1(c2ccccn2)CCN(Cc2cc(C(=O)O)c(=O)n3ccccc23)CC1,"cell-free assay, competition with immobilised ligand",1 µM,remaining binding,94%
COc1ncccc1-c1cnn2ccc(N3CCN(C(=O)OC(C)C)CC3)nc12,"binding, competition with immobilised ligand",1 µM,remaining binding,100%
COc1cc(Nc2ncc(F)c(Nc3ccc4c(n3)NC(=O)C(C)(C)O4)n2)cc(OC)c1OC,"binding, competition with immobilised ligand",10 µM,inhibition,94%
Nc1ncc(-c2nc(N3CCOCC3)nc(N3CCOCC3)n2)c(C(F)F)n1,"binding, competition with immobilised ligand",10 µM,remaining binding,88%
Cc1nn(C)cc1-c1nc2c(N3CCN(Cc4ccc(Cl)cc4)CC3)c(Cl)cnc2[nH]1,"binding, competition with immobilised ligand",1 µM,remaining binding,78%
C#Cc1n[nH]c2c(-c3cn([C@@H](C)c4ccccn4)c(=O)[nH]c3=O)cc(F)cc12,"enzyme activity, inhibitor",0.1 µM,inhibition,4.9%
